Results: ChEMBL document CHEMBL1135749, “Stereoselective synthesis and antiviral activity of D-2',3'-didehydro-2',3'-dideoxy-2'-fluoro-4'-thionucleosides” (J Med Chem, 2002)
Each block holds one compound with its values, some of them ahead of it.

Experiments:
Vero = test: Cytotoxicity against Vero cells; assay type: cell-based; conditions: Chlorocebus sabaeus
Procedure, shortened: (§1)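 Uninfected log-phase cells seeded on 10-fold serial drug dilutions: Vero at 5 × 10³, CEM at 2.5 × 10³, and PHA-stimulated PBM at 5 × 10⁴ cells/well. Incubated at 37 °C in 5% CO₂ for 3 days (Vero), 4 days (CEM) or 5 days (PBM). MTT added overnight, then solubilized and read at 570 nm. IC50 by the median effect method.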

[1] = In vitro cytotoxicity against human peripheral blood mononuclear (PBM) cells; assay type: cell-based; procedure, shortened: as §1
[2] = Anti-viral activity against HIV-1 in human PBM cells; assay type: functional, cell-based; conditions: PBMC
Procedure, shortened: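 PHA-stimulated (2-3 days) human PBM cells from healthy seronegative donors, infected in bulk for 1 h with HIV-1 LAI (100 TCID50/1 × 10⁷ cells flask or 200 TCID50/6 × 10⁵ cells/well). Cells then placed on 10-fold serial compound dilutions in RPMI-1640 with IL-2, 5 days at 37 °C. Supernatant RT activity measured by ³H-TTP incorporation on poly(rA)·oligo(dT). EC50 obtained by the median effect method.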

CCRF-CEM = test: Cytotoxicity against CEM cells; assay type: cell-based; conditions: Homo sapiens; procedure, shortened: as §1
[3] = Antiviral activity against HIV-1xxBRU […] strain in human PBM cells; assay type: functional; conditions: PBMC
Procedure, shortened: (§2)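 Molecular infectious clones HIV-1 xxBru and HIV-1 M184Vpitt used in PHA-stimulated human PBM cells. Bulk 1 h infection at 100 TCID50/1 × 10⁷ cells (flask) or 200 TCID50/6 × 10⁵ cells/well. Cells then exposed to 10-fold serial compound dilutions for 5 days at 37 °C. Read-out was pelleted-virus RT activity with ³H-TTP. EC50 by the median effect method.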

[4] = Antiviral activity against (HIV-1M184V) mutant strain in human PBM cells; assay type: functional; conditions: PBMC; procedure, shortened: as §2
[5] = target: Adenosine deaminase (Bos taurus) (UniProt P56658); test: Half life value of the compound

SMILES: Nc1nc(F)nc2c1ncn2[C@@H]1S[C@H](CO)C=C1F
IC50 (Vero): 7.6 µM | IC50 [1]: 1.5 µM | EC50 [2]: 1.2 µM | IC50 (CCRF-CEM): 1.1 µM

SMILES: O=c1nc(O)ccn1[C@@H]1S[C@H](CO)C=C1F
IC50 (Vero): > 100 µM | IC50 [1]: > 100 µM | EC50 [2]: > 100 µM | IC50 (CCRF-CEM): > 100 µM

SMILES: Cc1cn([C@@H]2S[C@H](CO)C=C2F)c(=O)nc1O
IC50 (Vero): 53 µM | IC50 [1]: > 100 µM | EC50 [2]: 92.3 µM | IC50 (CCRF-CEM): > 100 µM

SMILES: Nc1nc2c(ncn2[C@@H]2S[C@H](CO)C=C2F)c(=O)[nH]1
IC50 (Vero): > 100 µM | IC50 [1]: > 100 µM | EC50 [2]: 80.5 µM | IC50 (CCRF-CEM): > 100 µM

SMILES: Nc1ccn([C@@H]2S[C@H](CO)C=C2F)c(=O)n1
EC90 [3]: 5 µM | IC50 (Vero): > 100 µM | IC50 [1]: > 100 µM | EC50 [2]: 1.3 µM | EC90 [4]: 125 µM | IC50 (CCRF-CEM): > 100 µM

SMILES: O=c1[nH]cnc2c1ncn2[C@@H]1S[C@H](CO)C=C1F
IC50 (Vero): > 100 µM | IC50 [1]: > 100 µM | EC50 [2]: 43.6 µM | IC50 (CCRF-CEM): > 100 µM

SMILES: Nc1ncnc2c1ncn2[C@@H]1S[C@H](CO)C=C1F
IC50 (Vero): > 100 µM | IC50 [1]: > 100 µM | EC50 [2]: 8.1 µM | half-life [5]: 33 min | IC50 (CCRF-CEM): > 100 µM

SMILES: Cc1cn([C@H]2C[C@H](N=[N+]=[N-])[C@@H](CO)O2)c(=O)[nH]c1=O [ZIDOVUDINE]
EC90 [3]: 0.01 µM | IC50 [1]: > 100 µM | EC50 [2]: 0.004 µM | EC90 [4]: 0.003 µM

SMILES: Nc1ccn([C@@H]2CS[C@H](CO)O2)c(=O)n1 [LAMIVUDINE]
EC90 [3]: 0.08 µM | EC90 [4]: 535 µM

half-life [5]: 0.5 min
SMILES: Nc1ncnc2c1ncn2[C@@H]1O[C@H](CO)[C@@H](O)[C@H]1O [ADENOSINE]

SMILES: Nc1nc(=O)n([C@@H]2S[C@H](CO)C=C2F)cc1F
IC50 (Vero): > 100 µM | IC50 [1]: > 100 µM | EC50 [2]: 11.6 µM | IC50 (CCRF-CEM): > 100 µM

half-life [5]: 42 min
SMILES: Nc1ncnc2c1ncn2[C@@H]1O[C@H](CO)C=C1F
